Measured values reported in the EternaBench riboswitch data.

System: MS2 coat protein
Test: apparent Kd, MS2 coat protein; higher = weaker binding; RNA-MaP array; FMN 200 µM where present
Procedure, shortened: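 Stalled E. coli RNA polymerase transcribed the designs on Illumina sequencing-chip clusters. SNAP-549-labelled MS2 coat protein was titrated from 0.7 or 1.5 nM, doubling to 3 µM, without and then with constant ligand, in 100 mM Tris-HCl pH 7.5, 80 mM KCl, 4 mM MgCl2, BSA, DTT, yeast tRNA and Tween-20. Per-cluster binding curves were fitted to green signal normalised to red-channel RNA signal and control-cluster median Fmax. The apparent Kd is the median of the filtered fits.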

[1] = designed as: OFF switch for flavin mononucleotide, no ligand
[2] = ligand present: flavin mononucleotide, designed as: OFF switch for flavin mononucleotide
[3] = designed as: ON switch for flavin mononucleotide, no ligand
[4] = ligand present: flavin mononucleotide, designed as: ON switch for flavin mononucleotide

Sequence	apparent Kd [1] [nM]	apparent Kd [2] [nM]	apparent Kd [3] [nM]	apparent Kd [4] [nM]
GAGCGAAAGCUCAAUGUCGAUAGCAGAAGGACGUGAAAACAUGAAAACACAUGAGGAUCACCCAUGUAGGAUAUGCUAUCGACU	11.2	27.6		
GAGGUAUUCGUAGGAUAUCCGUCGCCACCGUGUGGAGAAGGACGAACAUGAGGAUCACCCAUGUAUCAUGGUGUGGACGCUUUC	71.5	82.8		
GAGUAGAUCCGAGGAUAUACAAUCCGGAAACGGUACAUGAGGAUCACCCAUGUAGAAGGCGGAUCUACAGGUACUAAAGUACCC	5.73	8.11		
GAGUAGAUCCGAGGAUAUACAAUCCGGAAACGGUACAUGAGGAUCACCCAUGUAGAAGGCGGAUCUACAGGUACUAAAGUACCU		7.89		
GAGUAGUAAGGAUAUGUCUCUGGUGGCUACGGUCACUAGAGGCAGAAGGUACAUGAGGAUCACCCAUGUUUUUU	17.2	19.3		
GAGUAGUUAAAAGGAUAUUGAUUAUUGUAGGAUCAAGAAGGUUUUAACAUGAGGAUCACCCAUGUAGGACUAUAAAUGUGAAAA			17.5	15
GAGUGAUUAGGAUAUACAUGAGGAUCACCCAUGUGCUUCAGCUAGGAGACUAGCAUUGGUAGAAGGAAUUACUC	16.3	57.1		
GAGUGGAAGGCCGCUACAUGAGGAUCACCCAUGUGCUAAGCACAGGAUAUCGCGUGGGCCCGACGCGAGAAGGGUGACGGCCUG			582	246
GAGUGGUAAAGAGGAUAUGCAUUGUUAUUCACUGCAGAAGGUUUUAACAUGAGGAUCACCCAUGUAGGACUAUUCCUGUGUUUC			14.6	12.5
GAGUGGUAGAGAGGAUAUGCAUUGUUAUUAAAUGCAGAAGGUUUUAACAUGAGGAUCACCCAUGUAGGACUAUUCCUGUGUUUC			15.5	13.6
GAUAAGGAAGGAUAUGUGGCCUUAUACAUGAGGAUCACCCAUGUUACGACAUACCACUACACAGAAGGUCUAUUAC	32.2	30.5		
GAUAGAGAGCAGGAUAUCUUGGGUAAGUAUCGUAGAGAAGGGCUCACAUGAGGAUCACCCAUGUGGUCCAAGAU	14.2	32.6		
GAUAGGACAGAGAAGGACAUAGCUAGAGAUACUAGCAUAAGAACUUCAACAUGAGGAUCACCCAUGUAGGAUAUCUGUCCUAUC	6.88	8.76		
GAUGAGGUAGGAUAUACGAGAAUAUAGGGUAGAUAUAUAACACAUGAGGAUCACCCAUGUAGAAGGACCAGUAG	38.4	89.9		
GAUGUUCUGGUCAGGAUAUGCAUCCGUCGGCCGGAGCAGAAGGGACAUGAGGAUCACCCAUGUGCGGGUACAAA	38.7	38.3		
GAUUAACAUGAGGAUCACCCAUGUCGUUUAAUGGGAGGAUAUACGUGGACCGUAGUCCGCGUAGAAGGCCUAAUUG			90.8	26.9
GAUUAACAUGAGGAUCACCCAUGUGAGGAUAUGAACUAGACCACUUACCCGAUAUUGUUCAGAAGGCGCAUUCU	34.1	39.5		
GAUUAACAUGAGGAUCACCCAUGUGAGGAUAUGGACUGGCUCACUUUCCGAUUCGAGUCUAGAAGGCGCAUCUU	32.8	35.2		
GAUUCACAUGAGGAUCACCCAUGUCGUAAUAUGGGAGGAUAUACGUGGACCGUAGUCCGCGUAGAAGGCCUAAUUG			172	36.6

Sequence	apparent Kd [1] [nM]	apparent Kd [2] [nM]	apparent Kd [3] [nM]	apparent Kd [4] [nM]
GAUUCACAUGAGGAUCACCCAUGUCGUUUAAUGGGAGGAUAUACGUGGACCGUAGUCCGCGUAGAAGGCCUAAUUG			95.1	25.6
GAUUCACAUGAGGAUCACCCAUGUCGUUUUAUGGGAGGAUAUACGUGGACCGUAGUCCGCGUAGAAGGCCUAAUUG			102	30.4
GAUUCACAUGAGGAUCACCCAUGUGAGGAUAUCUAGGUGCGGAGGCUAAGGCCUCCAGAGAGAAGGCACAUGGC	27.3	41.3		
GAUUGACAUGAGGAUCACCCAUGUGAGGAUAUCGGCCGGACCUUGUUAGCUUCCAUCGCGAGAAGGCACAUAGG	28.1	37.1		
GAUUGACAUGAGGAUCACCCAUGUGAGGAUAUCGGCUGGACCGUGUUGGCUUCCGUCUCGAGAAGGCGCAUAGG	16	23.3		
GAUUGAGAGCAGGAUAUCUUAGAAAUGUAUUAAAGAGAAGGGCUCACAUGAGGAUCACCCAUGUGGUCCUAGAU	20.2	175		
GAUUUACAUGAGGAUCACCCAUGUGAGGAUAUGGAAUGGCUCAUUGUCUGAUUUCCUUCUAGAAGGCACAUCUG	54.2	54.9		
GAUUUACAUGAGGAUCACCCAUGUGAGGAUAUGGAAUGGCUCAUUGUCUGAUUUCCUUCUAGAAGGCACAUCUU	43.7	51		
GAUUUGUGAGGAUAUACAUGAGGAUCACCCAUGUGUGUCCAUACGCGUGAGUCUUCAUGUAGAAGGCGCGGGUC	17.1	15.6		
GCAAAUUAGUGAGGAUAUACAUAAUUUAUUUCUGUAGAAGGCACAAACCUCAAGACAUGAGGAUCACCCAUGUGGUAUUUAAGC	155	415		
GCAACGCCUGACAUGAGGAUCACCCAUGUUAGAUUGUUAUGUCAGGAUAUAGUCUCGAAACGAGACUAGAAGGGAUAUGUUGCU			888	122
GCAAGAAUAGGAUAUACACCGUGUCAGCUUUUAUAUAUCGCACAUGAGGAUCACCCAUGUAGAAGGGUUCUCUG	420	353		
GCAAUAGCAUGAGGAUAUGCUGGAGUUUAGACAGCAGAAGGCAUGUCAUAAGACAUGAGGAUCACCCAUGUAAUUACAAUAGCA			57.8	10.4
GCACAUGAGGAUCACCCAUGUCGGGAGGAUAUCUAGGCUGGGCGAUGCUAGGGCGGCCUCUGCUUAGAGAAGGCCCAUAAAAUC			197	33.4
GCACAUGAUACAGGAUAUGUUUUUUAAUUUAUUAUGAGUUAUAUAUUAUUUACAGAAGGGUAUACAUGAGGAUCACCCAUGUGC	40.9	31.4		
GCACCUGCGUAGAAGGUACUAUAUAAUGCAGUGUAAGGAUAUACAUACAUGAGGAUCACCCAUGUAAAUGGAAUUUGCAGGUGC			12.2	10.3
GCACUGGAUGUAGGAUAUCAGGACGAUAAGUCCUGAGAAGGACAUGAGGAUCACCCAUGUGAUAAAACCAGUGCAAAUAAUAUA	18.5	109		
GCACUGGCAGGAUAUACAUGAGGAUCACCCAUGUGAUCCCUUAAGUACAAAAGUACAAGUAGAAGGGCCUGUGC	771	188		
GCACUUACGUUAGGAUAUGGAUCGGAAAACGAUCCAGAAGGAAUAUGGGAACAUGAGGAUCACCCAUGUUCCUCAGACAAGUGC			67.7	35.1

Sequence	apparent Kd [1] [nM]	apparent Kd [2] [nM]	apparent Kd [3] [nM]	apparent Kd [4] [nM]
GCAGCACAGAUUUACAUGAGGAUCACCCAUGUCUAUUGAGAUGAGGAUAUGCAUCGAAUGAAGUUGCAGAAGGCAUUGUGCUGC			7.51	6
GCAGCACAUGAGGAUCACCCAUGUCUUCGGAGUCGAGGAUAUGGUCACUGUAAACAGUGGCCAGAAGGCGAGUUGC			31.7	27.2
GCAGCACUGUAGAACAUGAGGAUCACCCAUGUCGAUUGUUAUGAGGAUAUGCAUCGUAUGAAGAUGCAGAAGGCAUUGUGCUGC			5.59	5.16
GCAGCAUCUGCAGGAUAUCAGCACGUGUAGUGCUGAGAAGGGCACAUGAGGAUCACCCAUGUGAUCAAUUAAUAUAGAUGCUGC	5.78	15.8		
GCAGCGUAUGUAGGAUAUCGGUCAGUUUCUGAUCGAGAAGGACAUGAGGAUCACCCAUGUAAAUUACCGACAUUGUCGGGCUGC	6.5	8.25		
GCAGGUCGAGGAUAUACAUGAGGAUCACCCAUGUGAUUAGCAGUCCUCGGACUGCAAUGUAGAAGGUGACCUGC	148	501		
GCAUCACAUGAGGAUCACCCAUGUCUUCGGAGUGGAGGAUAUGGUCACUGUAAACAGUGGCCAGAAGGCCGGAUGC			82.6	94.5
GCAUGCAAGUAGAAGGACGGAUAUUUUGAAAACGUAGGAUAUACAGAAUCAUAUCCACAAGGUAACAUGAGGAUCACCCAUGUA	10.5	9.58		
GCAUGCAUAGCGAUAUGAUCGAGAGAUCAUGUCGCUAAAUUUAGAAGGACAUGAGGAUCACCCAUGUAGGAUAUGGGAGCAUGU			92.1	15.4
GCAUGCGUUCGAGGAUAUCGGUGAGCAACGGAACGAGAAGGCGAUCGAAUGUCACAUAUUAUGUACAUGAGGAUCACCCAUGUA			104	43.4
GCAUGCUAUGUCAGGAUAUACCUCUGGAUACAUAGGUAGAAGGGACAUGAGGAUCACCCAUGUCCUCAUCAUGC	12.4	23.8		
GCAUGUCUUAAGGAUAUGCUUUGGCGUGAGCCGGCAGAAGGUAAGACAUGAGGAUCACCCAUGUUUUCCUAAAA	20.5	140		
GCAUUGAUAACAGGAUAUAUGAGUCCUACAUGAGGAUCACCCAUGUAGGUGAUCAGCCGUGAUUAGUAGAAGGGUUAUCAAUGC			13	5.99
GCAUUGAUAACAGGAUAUAUGUUUCCUACAUGAGGAUCACCCAUGUAGGUGAUCAGCCGAGAAAAGUAGAAGGGUUAUCAAUGC			16.7	15.4
GCCAACGCAUGAGGAUAUGCUCCCGUUUCGGGAGCAGAAGGCAUGUCAUAAGACAUGAGGAUCACCCAUGUAGUUAAGAUGGCA			474	20.1
GCCAAGGUACAGAAGGGACUACAUGAGGAUCACCCAUGUGUUUCUGCACGUAAAUGAUACAGUGGUCAGGAUAUGUGCUCCAAA	9.49	25.8		
GCCACGGGAGGAUAUCGCGGAGGCUACAUGAGGAUCACCCAUGUCUGGUCUUCGUGCUCCCGAGAAGGCCCGUCAG	14	32.9		
GCCAGGAUGUAAGGAUAUGCUGAGGAAUACUCAGCAGAAGGUACAUGAGGAUCACCCAUGUAAUCCAAUAAUAAAUAACCUGGC	11.3	23.4		
